Measurements: ChEMBL document CHEMBL4680118, “Cerpegin-derived furo[3,4-c]pyridine-3,4(1H,5H)-diones enhance cellular response to interferons by de novo pyrimidine biosynthesis inhibition” (Eur J Med Chem, 2020)

How the values were obtained:
Format in all cases: cell-based
[1] = molecular target: T1, Dihydroorotate dehydrogenase (quinone), mitochondrial (Homo sapiens, UniProt Q02127); experiment: Inhibition of DHODH in human HEK293 cells transfected with ISRE-luciferase reporter gene assessed as increase in 60 IU/ml IFN-alpha stimulated IFIT1 mRNA expression at 80 uM measured after 16 hrs by RT-qPCR analysis relative to control
Method in brief: (§1)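 ISRE-Luc HEK cells co-treated with increasing IFN-α concentrations and DMSO or compound (80 µM) for 16 h. Total RNA extracted from 2×10^5 cells with DNase step; qPCR 35 cycles. CT values normalized to RPL13A and unstimulated controls (2^-ΔΔCT), expressed as fold change versus DMSO alone. Three independent experiments; two-way ANOVA with Bonferroni.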

[2] = molecular target: T1, Dihydroorotate dehydrogenase (quinone), mitochondrial; experiment: Inhibition of DHODH in human HEK293 cells transfected with ISRE-luciferase reporter gene assessed as increase in 60 IU/ml IFN-alpha stimulated IFITM3 mRNA expression at 80 uM measured after 16 hrs by RT-qPCR analysis relative to control
Method in brief: (§2)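 HEK-293 ISRE-Luc cells (DMEM, 10% FCS, 37°C, 5% CO2) were given increasing IFN-α doses together with DMSO or compound at 80 μM, then harvested at 16 h. RNA was extracted from 2×10^5 cells with DNase treatment. Transcripts were run by qPCR for 35 cycles and normalized to RPL13A and to unstimulated controls by 2^-ΔΔCT. Values are fold change versus DMSO; three independent experiments; two-way ANOVA with Bonferroni.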

[3] = molecular target: T1, Dihydroorotate dehydrogenase (quinone), mitochondrial; experiment: Inhibition of DHODH in human HEK293 cells assessed as increase in 250 IU/ml IFN-alpha stimulated DDX58 mRNA expression at 80 uM measured after 16 hrs by RT-qPCR analysis relative to control; method in brief: as §1
[4] = molecular target: T1, Dihydroorotate dehydrogenase (quinone), mitochondrial; experiment: Inhibition of DHODH in human HEK293 cells transfected with ISRE-luciferase reporter gene assessed as increase in 60 IU/ml IFN-alpha stimulated PML mRNA expression at 80 uM measured after 16 hrs by RT-qPCR analysis relative to control; method in brief: as §2

T1 sequence (Q02127 whole entry): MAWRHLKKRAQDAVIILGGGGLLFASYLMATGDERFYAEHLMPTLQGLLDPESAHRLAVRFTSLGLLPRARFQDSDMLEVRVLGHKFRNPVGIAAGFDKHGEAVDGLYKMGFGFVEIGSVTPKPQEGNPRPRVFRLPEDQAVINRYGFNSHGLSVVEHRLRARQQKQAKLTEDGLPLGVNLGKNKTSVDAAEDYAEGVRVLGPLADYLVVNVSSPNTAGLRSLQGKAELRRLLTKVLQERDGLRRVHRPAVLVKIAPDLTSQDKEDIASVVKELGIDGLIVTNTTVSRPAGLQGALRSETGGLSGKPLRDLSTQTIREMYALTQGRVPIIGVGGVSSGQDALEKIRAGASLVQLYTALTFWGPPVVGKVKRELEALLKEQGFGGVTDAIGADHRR

- fold change (FC) [1]: 85
- fold change (FC) [2]: 12
- fold change (FC) [3]: 38
- fold change (FC) [4]: 4
SMILES: O=C1OC2(CCCCC2)c2ccn(C3CC3)c(=O)c21
